# Laboratory results from ChEMBL document CHEMBL1143528, “Kinesin spindle protein (KSP) inhibitors. Part 1: The discovery of 3,5-diaryl-4,5-dihydropyrazoles as potent and selective inhibitors of the mitotic kinesin KSP” (Bioorg Med Chem Lett, 2005).
# Columns and labels:
# [1] = molecular target: T1, Kinesin-like protein KIF11 (Homo sapiens, UniProt P52732); experiment: In vitro inhibitory concentration towards kinesin spindle protein activity of ATP hydrolysis in the presence of microtubules measured by ATPase assay (n=3)
# T1 sequence (P52732 whole entry): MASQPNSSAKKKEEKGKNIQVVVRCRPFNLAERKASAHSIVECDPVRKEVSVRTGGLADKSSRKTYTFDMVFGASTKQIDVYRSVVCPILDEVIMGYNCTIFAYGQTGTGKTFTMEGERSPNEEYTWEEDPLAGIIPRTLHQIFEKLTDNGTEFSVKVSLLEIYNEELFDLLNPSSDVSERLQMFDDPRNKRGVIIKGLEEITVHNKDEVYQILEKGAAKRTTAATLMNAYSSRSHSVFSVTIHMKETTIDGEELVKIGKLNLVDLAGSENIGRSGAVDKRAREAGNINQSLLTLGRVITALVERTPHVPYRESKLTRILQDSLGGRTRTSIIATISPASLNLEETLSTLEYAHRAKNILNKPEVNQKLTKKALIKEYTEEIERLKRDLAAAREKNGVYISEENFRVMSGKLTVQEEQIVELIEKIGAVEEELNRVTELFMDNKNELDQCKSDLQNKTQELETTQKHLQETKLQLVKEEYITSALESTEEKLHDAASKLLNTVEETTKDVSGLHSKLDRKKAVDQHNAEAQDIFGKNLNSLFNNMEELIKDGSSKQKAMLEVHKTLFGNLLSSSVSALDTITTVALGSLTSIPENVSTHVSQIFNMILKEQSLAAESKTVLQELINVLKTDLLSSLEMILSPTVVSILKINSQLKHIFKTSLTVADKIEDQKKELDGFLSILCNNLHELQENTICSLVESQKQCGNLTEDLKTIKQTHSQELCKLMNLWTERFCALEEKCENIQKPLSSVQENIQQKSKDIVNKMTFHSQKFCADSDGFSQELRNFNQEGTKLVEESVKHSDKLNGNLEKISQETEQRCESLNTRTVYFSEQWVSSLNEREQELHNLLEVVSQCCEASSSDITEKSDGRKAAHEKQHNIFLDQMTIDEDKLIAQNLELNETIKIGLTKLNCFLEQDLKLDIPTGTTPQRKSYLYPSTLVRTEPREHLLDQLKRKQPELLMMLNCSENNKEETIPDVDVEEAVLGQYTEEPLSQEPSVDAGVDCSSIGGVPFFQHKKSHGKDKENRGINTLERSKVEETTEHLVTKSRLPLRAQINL
# [2] = molecular target: T2, Caspase-3 (Homo sapiens, UniProt P42574); experiment: Inhibitory concentration towards caspase-3 induction in human A2780 ovarian carcinoma cells; assay type: functional, cell-based
# T2 sequence (P42574 whole entry): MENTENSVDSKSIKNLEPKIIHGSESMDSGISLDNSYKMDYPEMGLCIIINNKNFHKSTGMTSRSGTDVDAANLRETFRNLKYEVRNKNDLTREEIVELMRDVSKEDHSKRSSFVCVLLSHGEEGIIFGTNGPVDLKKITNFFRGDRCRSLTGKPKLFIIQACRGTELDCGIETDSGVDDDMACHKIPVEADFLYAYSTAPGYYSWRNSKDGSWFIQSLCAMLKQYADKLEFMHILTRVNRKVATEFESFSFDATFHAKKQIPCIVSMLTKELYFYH
# Summary of the method: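 A2780 human ovarian carcinoma cells were treated with compound. Caspase-3 activation, used as an apoptosis marker, was then measured in cell lysates with a fluorescent kit that reads release of the AFC fluorophore from DEVD-AFC substrate. The value is a concentration giving 50% of caspase-3 induction.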
Compound,IC50 [1] [µM],IC50 [2] [µM]
CC(=O)N1N=C(c2c(F)cccc2F)CC1c1ccccc1 (configuration not stated),10.9,
CC(=O)N1N=C(c2ccccc2)CC1c1ccccc1 (configuration not stated),> 50,
CNC(=O)N1N=C(c2cc(F)ccc2F)CC1c1ccccc1 (configuration not stated),3.1,
CC(=O)N1N=C(c2ccccc2C)CC1c1ccccc1 (configuration not stated),46.2,
CC(C)C(=O)N1N=C(c2ccccc2Cl)CC1c1cccc(O)c1 (configuration not stated),1.1,
CC(=S)N1N=C(c2cc(F)ccc2F)CC1c1ccccc1 (configuration not stated),0.25,
CC(=O)N1N=C(c2cc(F)ccc2F)C[C@H]1c1cccc(O)c1,0.026,0.015
CC(=O)N1N=C(c2cc(F)ccc2F)CC1c1cccs1 (configuration not stated),1.8,
CC(=O)N1N=C(c2ccccc2F)CC1c1ccccc1 (configuration not stated),3.6,
O=C(c1ccccc1)N1N=C(c2ccccc2Cl)CC1c1cccc(O)c1 (configuration not stated),13.5,
CC(=O)N1N=C(c2ccccc2Cl)CC1c1ccccc1 (configuration not stated),3.6,
CC(=O)N1N=C(c2ccc(Cl)cc2)CC1c1ccccc1 (configuration not stated),> 50,
CC(=O)N1N=C(c2cc(F)ccc2F)CC1c1cccc(O)c1 (configuration not stated),0.051,
CN(C)C(=O)N1N=C(c2cc(F)ccc2F)CC1c1ccccc1 (configuration not stated),0.084,
CC(=O)N1N=C(c2ccccc2Cl)CC1c1cccc(O)c1 (configuration not stated),0.45,
CN1N=C(c2ccccc2Cl)CC1c1cccc(O)c1 (configuration not stated),> 50,

Compound,IC50 [1] [µM],IC50 [2] [µM]
CC(=O)N1N=C(c2cc(F)ccc2F)CC1c1ccccc1 (configuration not stated),0.094,
COC(=O)N1N=C(c2ccccc2Cl)CC1c1cccc(O)c1 (configuration not stated),> 50,
CS(=O)(=O)N1N=C(c2cc(F)ccc2F)CC1c1ccccc1 (configuration not stated),1.8,
CCC(=O)N1N=C(c2ccccc2Cl)CC1c1cccc(O)c1 (configuration not stated),1.2,
NCCCC(=O)N1N=C(c2ccccc2Cl)CC1c1cccc(O)c1 (configuration not stated),6,
CC(=O)N1N=C(c2ccc(Cl)cc2Cl)CC1c1ccccc1 (configuration not stated),37.6,
CC(=O)N1N=C(c2ccccc2Br)CC1c1ccccc1 (configuration not stated),23.3,
CC(C)(C)C(=O)N1N=C(c2ccccc2Cl)CC1c1cccc(O)c1 (configuration not stated),0.46,
CC(=O)N1N=C(c2cccc(Cl)c2)CC1c1ccccc1 (configuration not stated),9.8,
CC(=O)N1N=C(c2ccccc2)CC1c1cccc(O)c1 (configuration not stated),6.9,
CC(=O)N1N=C(c2cccc(F)c2F)CC1c1ccccc1 (configuration not stated),12.7,
COc1ccccc1C1=NN(C(C)=O)C(c2ccccc2)C1 (configuration not stated),> 50,
CC(=O)N1N=C(c2cc(F)cc(F)c2)CC1c1ccccc1 (configuration not stated),> 5,
CC(=O)N1N=C(c2ccccc2C(F)(F)F)CC1c1ccccc1 (configuration not stated),> 50,
CCOC(=O)C1=C(C)NC(=S)N[C@H]1c1cccc(O)c1 [S-MENASTROL],10,
